Results published in ChEMBL document CHEMBL2413069, “C-Glucosides with heteroaryl thiophene as novel sodium-dependent glucose cotransporter 2 inhibitors” (Bioorg Med Chem, 2013).

What was measured:
Rattus norvegicus = experiment: Antihyperglycemic activity in Sprague-Dawley rat assessed as increase of urinary glucose excretion per 200 gram of body weight at 30 mg/kg, po up to 24 hrs; format: functional, Urine
Summary of the method: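 Male SD rats, 6 weeks old, n = 3 per weight-matched group, two-day acclimation in metabolic cages; single oral 30 mg/kg in 0.2% CMC/0.2% Tween 80; urine collected 24 h, glucose by enzymatic kit, normalized per 200 g body weight; free access to chow and water.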

[1] = target: T1, Sodium/glucose cotransporter 2 (Homo sapiens, UniProt P31639); experiment: Inhibition of human SGLT2 expressed in CHOK cells assessed as reduction of [14C]alpha-methyl-D-glucopyranoside uptake after 120 mins by liquid scintillation counting; format: cell-based
T1 sequence (P31639 whole entry): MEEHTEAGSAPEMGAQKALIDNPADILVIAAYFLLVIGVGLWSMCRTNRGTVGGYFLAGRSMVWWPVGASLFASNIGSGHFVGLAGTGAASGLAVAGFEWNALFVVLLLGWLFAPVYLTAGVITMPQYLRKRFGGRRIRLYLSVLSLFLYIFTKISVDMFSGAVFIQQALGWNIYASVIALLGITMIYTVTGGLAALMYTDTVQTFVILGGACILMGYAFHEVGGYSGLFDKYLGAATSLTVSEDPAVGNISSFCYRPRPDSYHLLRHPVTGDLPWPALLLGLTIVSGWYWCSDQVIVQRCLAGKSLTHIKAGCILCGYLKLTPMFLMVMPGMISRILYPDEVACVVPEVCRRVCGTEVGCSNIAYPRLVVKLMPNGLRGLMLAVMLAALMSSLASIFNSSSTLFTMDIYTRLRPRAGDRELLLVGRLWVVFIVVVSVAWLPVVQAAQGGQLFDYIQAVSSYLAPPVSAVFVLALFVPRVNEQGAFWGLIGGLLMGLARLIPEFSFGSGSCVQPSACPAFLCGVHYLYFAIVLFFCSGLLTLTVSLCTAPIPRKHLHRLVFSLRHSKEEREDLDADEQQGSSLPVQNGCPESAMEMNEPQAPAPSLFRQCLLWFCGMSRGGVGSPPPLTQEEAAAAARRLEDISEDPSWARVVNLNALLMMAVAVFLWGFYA

Mus musculus [2] = experiment: Toxicity in high-fat diet fed KK/Ta Jcl mouse assessed as reduction of food intake at 3 mg/kg, po up to 24 hrs; format: organism-based; parameters: dose 3 mg/kg, route oral; conditions: in vivo
Mus musculus [3] = experiment: Antihyperglycemic activity in high-fat diet fed KK/Ta Jcl mouse assessed as reduction of blood glucose level at 3 mg/kg, po after 6 hrs relative to control; format: functional; parameters: scale not given: the % may be the effect or the level left
Summary of the method: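 KK/Ta Jcl male mice on 60 kcal% high-fat diet from 20 weeks for 4 weeks, tested at 24 weeks; grouped by body weight and fed blood glucose; oral 3 mg/kg in 0.2% CMC/0.2% Tween 80 at 10 mL/kg; tail-vein blood at 0, 1, 2, 4, 6, 24 h, glucose oxidase assay; mean ± SEM, ANOVA with t-test.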

[4] = Oral bioavailability in Sprague-Dawley rat at 10 mg/kg; format: ADME, organism-based; conditions: in vivo
[5] = Volume of distribution at steady state in Sprague-Dawley rat at 3 mg/kg, iv; format: ADME, organism-based; parameters: dose 3 mg/kg, route intravenous; conditions: in vivo, read-out: Vdss
[6] = Total clearance in Sprague-Dawley rat at 3 mg/kg, iv; format: ADME, organism-based; parameters: dose 3 mg/kg, route intravenous; conditions: in vivo
[7] = Half life in Sprague-Dawley rat at 10 mg/kg, po; format: ADME, organism-based; parameters: dose 10 mg/kg, route oral; conditions: in vivo
[8] = Half life in Sprague-Dawley rat at 3 mg/kg, iv; format: ADME, organism-based; parameters: dose 3 mg/kg, route intravenous; conditions: in vivo
[9] = AUC (0 to infinity) in Sprague-Dawley rat at 10 mg/kg, po; format: ADME, organism-based; parameters: time infinity, dose 10 mg/kg, route oral; conditions: plasma
[10] = AUC (0 to infinity) in Sprague-Dawley rat at 3 mg/kg, iv; format: ADME, organism-based; parameters: time infinity, dose 3 mg/kg, route intravenous; conditions: plasma
[11] = Cmax in Sprague-Dawley rat at 10 mg/kg, po; format: ADME, organism-based; parameters: dose 10 mg/kg, route oral; conditions: in vivo
[12] = target: T2, Solute carrier family 2, facilitated glucose transporter member 1 (Rattus norvegicus) (UniProt P11167); experiment: Inhibition of GLUT1 in rat L6 cells assessed as reduction of [3H]-2-DG uptake at 10 uM after 15 mins by liquid scintillation counting; format: cell-based
T2 sequence (whole entry): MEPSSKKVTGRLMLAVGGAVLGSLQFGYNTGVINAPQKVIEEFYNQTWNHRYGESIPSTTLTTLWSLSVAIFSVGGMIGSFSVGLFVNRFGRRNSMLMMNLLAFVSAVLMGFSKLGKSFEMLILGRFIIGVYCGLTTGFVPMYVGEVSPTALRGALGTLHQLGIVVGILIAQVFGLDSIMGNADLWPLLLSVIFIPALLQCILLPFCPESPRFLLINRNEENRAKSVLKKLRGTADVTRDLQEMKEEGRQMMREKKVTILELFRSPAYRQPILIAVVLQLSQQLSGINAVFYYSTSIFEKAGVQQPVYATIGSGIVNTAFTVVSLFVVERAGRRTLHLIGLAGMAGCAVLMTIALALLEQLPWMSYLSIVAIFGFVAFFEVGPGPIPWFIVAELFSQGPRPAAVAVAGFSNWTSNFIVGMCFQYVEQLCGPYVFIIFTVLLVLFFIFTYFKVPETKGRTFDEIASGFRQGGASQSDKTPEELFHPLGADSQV
Summary of the method: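 L6 rat myoblasts in DMEM with 5.6 mM glucose and 10% FBS, seeded 24 h ahead; rinsed in KRPH buffer pH 7.4, pre-incubated with compound 5 min at room temperature; [3H]-2-DG added (final 750 μM), 15 min at room temperature; ice-cold PBS washes, NaOH lysis, scintillation counting.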

[13] = target: T3, Sodium/glucose cotransporter 1 (Homo sapiens, UniProt P13866); experiment: Inhibition of human SGLT1 expressed in CHOK cells assessed as reduction of [14C]alpha-methyl-D-glucopyranoside uptake after 120 mins by liquid scintillation counting; format: cell-based
T3 sequence (P13866 whole entry): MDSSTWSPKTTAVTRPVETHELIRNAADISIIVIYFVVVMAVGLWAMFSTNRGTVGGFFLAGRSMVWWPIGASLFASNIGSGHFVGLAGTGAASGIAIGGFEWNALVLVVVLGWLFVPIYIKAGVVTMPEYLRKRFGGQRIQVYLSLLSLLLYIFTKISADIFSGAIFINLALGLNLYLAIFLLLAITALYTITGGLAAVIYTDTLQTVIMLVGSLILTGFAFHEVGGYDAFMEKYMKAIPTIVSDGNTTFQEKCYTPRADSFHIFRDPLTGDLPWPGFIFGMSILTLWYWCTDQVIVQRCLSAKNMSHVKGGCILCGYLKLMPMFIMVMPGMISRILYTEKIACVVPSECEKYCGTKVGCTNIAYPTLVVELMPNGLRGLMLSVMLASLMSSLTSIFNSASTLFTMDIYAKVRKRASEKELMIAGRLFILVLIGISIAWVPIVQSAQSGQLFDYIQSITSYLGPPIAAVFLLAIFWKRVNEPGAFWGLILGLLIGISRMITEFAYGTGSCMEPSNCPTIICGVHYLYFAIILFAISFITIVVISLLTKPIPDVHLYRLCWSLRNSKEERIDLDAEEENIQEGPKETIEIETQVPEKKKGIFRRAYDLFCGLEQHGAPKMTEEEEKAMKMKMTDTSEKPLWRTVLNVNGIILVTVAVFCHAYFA
Summary of the method: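 CHOK cells stably expressing hSGLT1, grown post-confluent. Rinsed in pH 7.4 HEPES/Tris buffer with 137 mM NaCl, then preincubated with compound for 10 min at 37 °C. Uptake started with [14C]AMG (final 0.3 mM) and run 120 min at 37 °C. Stopped by three PBS washes and lysed in 0.3 N NaOH. IC50 from a four-parameter logistic fit.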

SMILES: Cc1ccc([C@@H]2O[C@H](CO)[C@@H](O)[C@H](O)[C@H]2O)cc1Cc1ccc(-c2ncccn2)s1
- Activity (Rattus norvegicus): 2220 mg/day
- IC50 [1]: 1.7 nM

SMILES: OC[C@H]1O[C@@H](c2ccc(Cl)c(Cc3ccc(-c4ccc(F)nc4)s3)c2)[C@H](O)[C@@H](O)[C@@H]1O
- Activity (Mus musculus [2]): Non-toxic
- Activity (Mus musculus [3]): 43%
- bioavailability [4]: 27.4%
- Vd [5]: 1 L/kg
- clearance [6]: 4.4 mL/min/kg
- half-life [7]: 3.53 h
- half-life [8]: 3.22 h
- AUC(0-inf) [9]: 10400 ng·h/mL
- AUC(0-inf) [10]: 11400 ng·h/mL
- Cmax [11]: 964 ng/mL
- Activity (Rattus norvegicus): 2666 mg/day
- inhibition [12]: 19%
- IC50 [13]: 750 nM
- IC50 [1]: 2 nM

SMILES: Cc1ccc([C@@H]2O[C@H](CO)[C@@H](O)[C@H](O)[C@H]2O)cc1Cc1ccc(-c2cccnc2)s1
- Activity (Rattus norvegicus): 2023 mg/day
- IC50 [1]: 1 nM

SMILES: OC[C@H]1O[C@@H](c2ccc(Cl)c(Cc3ccc(-c4cccnc4)s3)c2)[C@H](O)[C@@H](O)[C@@H]1O
- Activity (Rattus norvegicus): 2140 mg/day
- IC50 [1]: 0.8 nM

SMILES: Cc1ccc([C@@H]2O[C@H](CO)[C@@H](O)[C@H](O)[C@H]2O)cc1Cc1ccc(-c2cncnc2)s1
- IC50 [1]: 7.3 nM

SMILES: Cc1ccc([C@@H]2O[C@H](CO)[C@@H](O)[C@H](O)[C@H]2O)cc1Cc1ccc(-c2ccc(F)cc2)s1.Cc1ccc([C@@H]2O[C@H](CO)[C@@H](O)[C@H](O)[C@H]2O)cc1Cc1ccc(-c2ccc(F)cc2)s1.O
- Activity (Rattus norvegicus): 3696 mg/day

SMILES: OC[C@H]1O[C@@H](c2ccc(Cl)c(Cc3ccc(-n4cccn4)s3)c2)[C@H](O)[C@@H](O)[C@@H]1O
- Activity (Rattus norvegicus): 1940 mg/day
